Compound activity from PubChem BioAssay.
LEDGF integ inh: blockers of LEDGF/p75-dependent integrase strand transfer – biochemical, TR-FRET, high throughput, primary screen; HIV-1 integrase (with human LEDGF/p75); TR-FRET IN-LEDGF/p75 DNA integration, Eu/Cy5; inhibition, % at 3.7 µM; 370,000 compounds, 0.64% hits; AID 743269, 2014;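 active = inhibition above the screen-wide mean plus 3 SD, cut at about 13% in these data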;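 also: signal is the Cy5 over europium emission ratio at 671 and 618 nm; 0% = plate median of compound wells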
UCH37 DUB inh: inhibitors of human UCH37 deubiquitinase, primary screen, biochemical, Ub-AMC cleavage, fluorescence; purified proteasome/UCH37; inhibition, % (test concentration not listed); 330,000 compounds, 0.33% hits;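 active = mean inhibition over replicate wells above about 20%, limit read from the data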;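 also: 0% = compound-free wells with enzyme and 100% = wells lacking proteasome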
Target sequence (Q9Y5K5 whole entry, looked up): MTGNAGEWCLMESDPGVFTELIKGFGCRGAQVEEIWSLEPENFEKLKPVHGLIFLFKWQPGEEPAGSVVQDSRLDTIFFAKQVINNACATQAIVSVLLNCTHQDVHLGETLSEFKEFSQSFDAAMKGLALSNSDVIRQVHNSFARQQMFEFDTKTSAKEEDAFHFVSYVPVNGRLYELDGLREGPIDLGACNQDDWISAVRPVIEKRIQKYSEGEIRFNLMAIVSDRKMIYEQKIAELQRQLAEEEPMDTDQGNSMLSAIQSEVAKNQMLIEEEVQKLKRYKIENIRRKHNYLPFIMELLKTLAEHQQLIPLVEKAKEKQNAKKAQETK
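System: Proteasome-associated human UCH37 deubiquitinase; Input: 0.15 nM proteasome in added enzyme buffer; Also added: Ub-AMC substrate from 1 µM stock; Incubation: 30 min compound-proteasome preincubation then 25 min substrate reaction, room temperature; Detection: fluorescence, ex 355 nm, em 460 nm; Read-out: % inhibition of Ub-AMC cleavage fluorescence; Benchmarks: no-proteasome and no-compound wells.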
TDP2 inh: human TDP2 enzyme inhibitors, primary screen, biochemical, epi absorbance, recombinant enzyme; T5PNP hydrolysis, p-nitrophenol absorbance 415 nm; inhibition, % at 12.8 µM; 370,000 compounds, 0.34% hits; AID 720702, 2013;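 active = inhibition above the mean of all tested compounds plus 3 SD, set per campaign, cut at about 25% in these data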;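 also: 0% = DMSO with enzyme and 100% = buffer with substrate but no TDP2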
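Incubation: 2 h at 37 °C; Test system: recombinant human TDP2; Quantity: enzyme 120 nM; Read-out basis: percent inhibition; Medium: 50 mM Tris-HCl pH 7.5 with Mg2+, KCl, DTT, BSA; Repeats: single replicate; Compound: 12.8 µM single point, 1% DMSO; Signal: epi absorbance; Reagent: 5 mM T5PNP chromogenic substrate; Benchmarks: no-enzyme high, DMSO-plus-enzyme low.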
CASP6 VEID inh: human caspase-6 inhibitors, primary screen, biochemical, VEID-R110 fluorescence, single point, set 2; purified caspase-6, Z-VEID-R110 cleavage fluorescence; P55212; inhibition, % at 12.5 µM; 350,000 compounds, 0.53% hits;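 active = mean inhibition across replicates at least about 35%, with every replicate also reaching that limit, limit read from the data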;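 also: 0% = median of neutral control wells and 100% = no fluorescence left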
Target sequence (P55212 24-179 limits assumed): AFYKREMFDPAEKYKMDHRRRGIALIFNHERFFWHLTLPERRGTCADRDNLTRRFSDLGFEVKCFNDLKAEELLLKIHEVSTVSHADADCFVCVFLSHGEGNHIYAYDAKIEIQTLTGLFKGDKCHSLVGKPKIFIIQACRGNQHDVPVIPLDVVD
Target sequence (P55212 194-293 limits assumed): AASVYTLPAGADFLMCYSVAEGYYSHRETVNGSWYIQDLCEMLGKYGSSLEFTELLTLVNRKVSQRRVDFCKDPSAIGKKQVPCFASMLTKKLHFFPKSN
NSD2 HMT inh: NSD2 histone methyltransferase inhibitors, primary screen, biochemical, AlphaScreen, single concentration, set 2. NSD2 peptide methylation, 120 min. inhibition, % at 12.5 µM. 310,000 compounds, 0.54% hits; in the data active = inhibition above about 50%
Starred values were filed as active, the others as inactive; . = not tested or not shown; + = active, no number. Most compounds without a hit are left out; they make up all but 1.3% or so of the library.

SMILES	LEDGF integ inh	UCH37 DUB inh	TDP2 inh	CASP6 VEID inh	NSD2 HMT inh
Fc1ccc(Nc2nnc(C(F)(F)F)s2)cc1Cl	1.0	2.1	0.2	0.8	-2.1
COc1nc(C)c2cc(C)oc2n1	0.3	2.5	4.5	51.3*	-2.0
CCOc1cc(C(C(=O)NCC2CCCO2)N(C(=O)Cn2nnc3ccccc32)c2ccc(NC(C)=O)cc2)ccc1O (configuration not stated)	-4.4	0.4	-15.3	-1.5	-6.1
Cc1cc(C(=O)NN=Cc2cc([N+](=O)[O-])cc(C)c2O)n[nH]1	.	8.7	.	.	.
COc1ccc(C(=O)Nc2ccc3ccccc3c2)c(OC)c1	3.2	1.3	10.0	42.9*	-5.9
O=Cc1ccc(N2CCN(S(=O)(=O)c3ccc4c(c3)CC(=O)N4)CC2)cc1	23.5*	.	0.5	-1.3	.
CCOc1cc(N2CCOCC2)c(OCC)cc1NC(=O)CSc1ncccn1	-2.8	3.2	-0.1	-0.6	1.1
Cc1ccc(C(=O)c2coc3cc([N+](=O)[O-])c(O)c([N+](=O)[O-])c23)cc1	5.4	14.7	7.1	48.4*	35.5
O=C(O)c1ccc(NC(=O)c2ccc3c(c2)C(=O)N(c2ccccc2)C3=O)cc1	0.4	-0.5	0.0	-1.6	0.3
Cc1ccc(-n2nc(C)c(C=NNC(=O)c3cccs3)c2Cl)cc1	.	0.0	.	.	.
CC(=O)N(N=Cc1ccc([N+](=O)[O-])o1)c1nc2ccccc2c(=O)n1-c1ccccc1	.	2.5	.	.	.
N#CCC(=O)NN=Cc1cn(Cc2ccc(Cl)c(Cl)c2)c2ccccc12	.	0.5	.	.	.
O=C1C=C(Nc2ccc(O)cc2)CC(c2ccco2)C1 (configuration not stated)	4.4	7.7	-1.1	.	8.5
O=[N+]([O-])c1cccc(/C=C/C=NNc2nc(N3CCCCC3)nc(N3CCCCC3)n2)c1	.	7.2	.	.	.
CC1CCCC(C)N1N=Cc1ccc(O)c(O)c1 (configuration not stated)	.	1.1	.	.	.
CCOCCCNC(=O)C1c2ccccc2Oc2ccccc21	-2.3	1.5	9.3	41.3*	-1.4
COc1ccc(S(=O)(=O)N2CCN(CC(=O)c3ccc(O)c(O)c3)CC2)cc1	60.9*	2.8	14.7	.	+
O=C(Nc1ccc(Br)cn1)C1CCCN1S(=O)(=O)c1ccccc1 (configuration not stated)	1.5	29.5*	-3.8	.	20.5
CC(=NNc1ccc(C(=O)O)cc1)c1ccc(O)c(O)c1O	.	20.8*	.	.	.
CCOC(=O)N1CCC(n2c(SCC(=O)NCCC3=CCCCC3)nc3ccccc3c2=O)CC1	0.0	24.4*	-9.8	.	-0.2
COCCNC(=O)c1onc(CSc2cc(C)cc(C)c2)c1C(=O)O	-0.8	34.0*	-7.9	0.0	.
CCn1c2ccc(C(C)=NO)cc2c2cc(C(C)=NO)ccc21	.	-4.0	.	.	.
Cc1ccc[n+](-c2[nH]c(=O)sc2/C=N/NC(=O)c2ccccc2[O-])c1	2.5	.	-24.3	35.2*	-0.6
O=c1nccc(NN=Cc2cccc(O)c2)[nH]1	.	11.8	.	.	.
O=C(CN1CCN(S(=O)(=O)c2ccc(F)cc2)CC1)c1ccc(O)c(O)c1	12.6	4.9	13.0	5.0	.
SMILES	LEDGF integ inh	UCH37 DUB inh	TDP2 inh	CASP6 VEID inh	NSD2 HMT inh
CS(=O)(=O)c1sc2nc(-c3cccs3)cc(-c3ccccc3)c2c1N	20.4*	-15.5	-1.1	.	.
N#CC(=NNc1ccc([N+](=O)[O-])cc1)C(=N)N1CCCCC1	.	23.0*	.	.	.
CC(=NO)C(C)=NNC(=O)c1ccccn1	.	4.2	.	.	.
O=C(C[C@@H]1C[C@H]2c3cc(NC(=O)Nc4ccccc4F)ccc3O[C@H]2[C@H](CO)O1)NC1CCCC1	.	.	.	99.0*	.
Cc1ccccc1N(CC(=O)NN=Cc1ccc(F)cc1)C(=O)c1ccccc1	.	5.2	.	.	.
CCn1c(SCC(=O)NN=C/C=C/c2ccccc2[N+](=O)[O-])nnc1-c1ccccc1	.	5.5	.	.	.
CCCn1c(N)c(C(=O)CN2CCN(S(=O)(=O)c3cccc(Cl)c3)CC2)c(=O)[nH]c1=O	1.1	3.4	-5.9	40.9*	2.0
Cc1cc(C)cc(NC(=S)Nc2cccc3cnccc23)c1	-1.4	4.0	8.6	19.8	15.9
Cc1ccc(-c2csc(NC(=O)/C=C/c3ccco3)c2C(=O)O)cc1	12.6	16.0	-0.9	75.4*	4.0
CC(C)C[C@H](NC(=O)c1[nH]cnc1C(=O)Nc1ccccc1)C(=O)OC(C)(C)C	3.2	28.2*	-14.1	0.8	.
COc1ccc(C=NNS(=O)(=O)c2ccccc2)cc1OC(=O)c1ccc(C)cc1	.	1.9	.	.	.
COc1ccccc1NS(=O)(=O)c1cc(NC(=O)c2ccc(NC(C)=O)cc2)ccc1N1CCOCC1	2.5	6.5	2.9	-1.1	0.4
CCC(=NNC(=O)c1ccc(CN(C)S(=O)(=O)c2ccc(C)cc2)cc1)c1ccc(OC(F)F)cc1	.	-0.7	.	.	.
Cc1ccccc1S(=O)(=O)N1[C@@H]2CNC[C@H]1C2c1ccc(/C=C/c2ccccc2)cc1 (some centres not stated)	.	.	.	1.1	.
Cc1cccc(N=Cc2[nH]c3ccc(Br)c(Cl)c3c2O)c1	-0.6	9.2	28.8*	.	5.0
O=C(O)c1ccc2[nH]c3c(c2c1)CCCC3	-2.3	21.0*	-7.6	29.0	1.4
CCN(CC)C(=O)c1sc(NC(=O)c2c(OC)cccc2OC)c(C#N)c1C	2.7	28.8*	-2.1	1.8	7.3
CC(C)C[C@H](NC(=O)OC(C)(C)C)C(=O)NN=CC1=Cc2ccccc2OC1C (some centres not stated)	.	-52.2	.	.	.
O=C(NN=Cc1sc2ccccc2c1O)c1cccc2ccccc12	.	4.6	.	.	.
O=C(/C=C/c1ccc(O)c(O)c1)c1ccccc1O	-4.4	4.9	4.3	19.1	62.2*
NN1C(=O)/C(=C2/Sc3ccccc3N2CCCS(=O)(=O)O)SC1=S	2.5	5.7	-14.7	55.4*	9.7
CC(=NNC(=O)CC1C(=O)NN=C1C)c1cccs1 (configuration not stated)	.	5.8	.	.	.
COc1ccc(C=NNC(=O)CN2CCCCCCC2)c(C)c1C	.	3.2	.	.	.
COc1ccc2nc(NC(=O)CSC3=NCCS3)sc2c1	0.7	1.3	1.9	3.5	1.3
C[n+]1cccc2ccc3c(c21)OC(N)=C(C#N)C3c1ccccc1 (configuration not stated)	-0.2	.	16.1	37.5*	5.6
CCCN(CCO)CCCc1ccccc1	88.6*	1.2	3.1	.	-1.4
CCOc1cc(/C=N/Nc2ncnc(Cl)c2N)ccc1O	4.2	.	-4.1	.	2.8
C=CCNC(=S)Nc1nc2c(cc1C(=O)OCC)COC(C)(C)C2	-0.3	2.9	7.6	-1.9	-0.9
